Where a SMILES comes first, the peptide text is derived from it. Where no end group is shown, it is not given here. The star is where a group is joined. Myristoyl = CCCCCCCCCCCCCC(=O)*
What was measured:
[1] = test system: PKC-γ; test: In vitro kinase assay, immunoprecipitated PKC, MBP substrate, γ-[32P]ATP; assay type: biochemical; conditions: PMA and CaCl2
Summary of the method: (§1)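 HA-tagged classical PKC was overexpressed in HEK-293T, and lysate (100 μg) was immunoprecipitated with immobilized anti-HA. Incubated 30 min, 32 °C. 32P-MBP detected by SDS-PAGE/autoradiography; HA and MBP then immunoblotted and band signals quantified.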

[2] = test system: MDA-MB-231 breast cancer cells; test: Cell viability; assay type: cell-based, human; conditions: XTT; peptide concentration 10 μM; three independent experiments
Summary of the method: (§2)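 Cells seeded at 5 × 10^3/well and grown 16 to 24 h. N-terminally myristoylated peptides were added in serum-free medium for 4 h, then serum was replenished for 24 h. XTT absorbance was read and converted to cell number with a per-line standard curve (1.25 to 20 × 10^3 cells plated, assayed after 24 h). At least three repeats, each in triplicate.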

[3] = molecular target: PKCη (Homo sapiens, UniProt P24723); test: In vitro kinase assay, immunoprecipitated PKC, MBP substrate, γ-[32P]ATP; assay type: biochemical; conditions: for inhibition of kinase activity of PKCη: even at 10 μΜ peptide, MBP substrate
Summary of the method: (§3)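 Novel PKC isoforms were HA-tagged, expressed in HEK-293T and pulled down with anti-HA beads (100 μg lysate). Reaction 30 min at 32 °C; 32P-MBP read by autoradiography and normalized via HA/MBP immunoblots. Means of three independent experiments.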

[4] = molecular target: PKCδ (Homo sapiens, UniProt Q05655); test: as above; assay type: biochemical
Summary of the method: as §3

[5] = molecular target: T1, PKCε (Homo sapiens, UniProt Q02156); test: as above; assay type: biochemical
T1 sequence (Q02156 1-737): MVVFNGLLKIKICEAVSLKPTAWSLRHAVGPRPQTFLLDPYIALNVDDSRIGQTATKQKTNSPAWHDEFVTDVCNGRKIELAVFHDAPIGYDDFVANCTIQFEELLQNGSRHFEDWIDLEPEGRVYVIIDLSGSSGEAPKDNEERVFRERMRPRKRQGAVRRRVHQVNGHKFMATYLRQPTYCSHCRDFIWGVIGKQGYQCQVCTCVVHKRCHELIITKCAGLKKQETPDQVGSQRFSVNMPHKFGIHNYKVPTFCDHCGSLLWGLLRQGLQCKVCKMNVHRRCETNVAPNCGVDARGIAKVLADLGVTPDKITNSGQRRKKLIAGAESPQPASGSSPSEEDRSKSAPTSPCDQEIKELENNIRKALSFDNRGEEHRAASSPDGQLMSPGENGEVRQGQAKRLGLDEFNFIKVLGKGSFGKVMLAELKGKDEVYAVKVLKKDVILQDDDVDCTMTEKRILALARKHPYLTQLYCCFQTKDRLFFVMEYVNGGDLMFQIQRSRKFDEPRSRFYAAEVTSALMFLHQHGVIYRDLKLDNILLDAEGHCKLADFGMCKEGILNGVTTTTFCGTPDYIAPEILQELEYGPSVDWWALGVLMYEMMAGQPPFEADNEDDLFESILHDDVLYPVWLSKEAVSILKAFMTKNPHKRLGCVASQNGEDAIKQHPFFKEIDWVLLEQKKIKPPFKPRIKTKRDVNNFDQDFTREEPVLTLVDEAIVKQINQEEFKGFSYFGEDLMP
Summary of the method: as §3

[6] = molecular target: PKCθ (Homo sapiens, UniProt Q04759); test: as above; assay type: biochemical
Summary of the method: as §3

[7] = test system: U251 MG glioblastoma cancer cells; test: Cell viability; assay type: cell-based, human; conditions: XTT; peptide concentration 10 μM; three independent experiments
Summary of the method: as §2

[8] = test system: MCF-7 cells; test: Cell death with etoposide-induced DNA damage; assay type: cell-based, human; conditions: uPEP2 2 μM followed by etoposide 50 μM for 48 h, means of at least three experiments
[9] = test system: nontransformed MCF10A cells; test: Cell viability; assay type: cell-based, human; conditions: XTT; peptide concentration 10 μM; three independent experiments
Summary of the method: as §2

[10] = test system: PKC-η (Ser675, Thr655) in MCF-7 cells; test: Western blot of PKC-η priming-site phosphorylation; assay type: cell-based, human; conditions: peptide 10 μM for 4 h, with/without MG132 10 μM, immunoblot
[11] = test system: MDA-MB-231 tumors; test: MDA-MB-231 orthotopic breast cancer xenograft in NOD-SCID mice; assay type: in vivo; conditions: 10 mg/kg intratumor on alternate days; four mice
Summary of the method: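 Female 6–8-wk-old NOD-SCID mice received 4 × 10^6 MDA-MB-231-Luc cells in 100 μL PBS into the mammary fat pad. At ~100 mm3, mice were randomized to PBS, a non-myristoylated control peptide, or test peptide (10 mg/kg), given intratumorally on alternate days. Caliper measurements three times weekly; V = (W2 × L)/2. Endpoint at ~2,000 mm3.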

[12] = test system: MCF-7 cells; test: Western blot of DNA damage response markers and PKC-η after etoposide; assay type: cell-based, human; conditions: peptide 2 μM, etoposide 50 μM
Summary of the method: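 MCF-7 treated with peptides (2 μM), then etoposide (50 μM). Lysed 30 min after etoposide addition, then Western blot with specific antibodies for phospho-γ-H2AX, Chk1, Chk2, ATM and ATR; Hsp90 and β-actin as loading controls. A non-myristoylated, cell-impermeant peptide served as control. Three independent experiments.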

[13] = test system: PKC-ζ; test: In vitro kinase assay, immunoprecipitated PKC, MBP substrate, γ-[32P]ATP; assay type: biochemical
Summary of the method: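 Atypical isoform, HA-tagged and overexpressed in HEK-293T; anti-HA immunoprecipitate from 100 μg lysate. Autoradiography of 32P-MBP after SDS-PAGE, with anti-HA and anti-MBP immunoblots for quantification.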

[14] = test system: PKC-α; test: In vitro kinase assay, immunoprecipitated PKC, MBP substrate, γ-[32P]ATP; assay type: biochemical; conditions: PMA and CaCl2
Summary of the method: as §1

[15] = test system: MCF-7 breast cancer cells; test: Cell viability; assay type: cell-based, human; conditions: XTT; peptide concentration 10 μM; three independent experiments
Summary of the method: as §2

[16] = test system: MDA-MB-231 tumors; test: MDA-MB-231 orthotopic breast cancer xenograft in NSG mice; assay type: in vivo
[17] = test system: PKC-ε; test: Kinase assay with the peptide as substrate; assay type: biochemical; conditions: γ-ATP
[18] = test system: PKC-η; test: Kinase assay with the peptide as substrate; assay type: biochemical; conditions: γ-ATP

PKCη, sequence (P24723 whole entry, canonical isoform): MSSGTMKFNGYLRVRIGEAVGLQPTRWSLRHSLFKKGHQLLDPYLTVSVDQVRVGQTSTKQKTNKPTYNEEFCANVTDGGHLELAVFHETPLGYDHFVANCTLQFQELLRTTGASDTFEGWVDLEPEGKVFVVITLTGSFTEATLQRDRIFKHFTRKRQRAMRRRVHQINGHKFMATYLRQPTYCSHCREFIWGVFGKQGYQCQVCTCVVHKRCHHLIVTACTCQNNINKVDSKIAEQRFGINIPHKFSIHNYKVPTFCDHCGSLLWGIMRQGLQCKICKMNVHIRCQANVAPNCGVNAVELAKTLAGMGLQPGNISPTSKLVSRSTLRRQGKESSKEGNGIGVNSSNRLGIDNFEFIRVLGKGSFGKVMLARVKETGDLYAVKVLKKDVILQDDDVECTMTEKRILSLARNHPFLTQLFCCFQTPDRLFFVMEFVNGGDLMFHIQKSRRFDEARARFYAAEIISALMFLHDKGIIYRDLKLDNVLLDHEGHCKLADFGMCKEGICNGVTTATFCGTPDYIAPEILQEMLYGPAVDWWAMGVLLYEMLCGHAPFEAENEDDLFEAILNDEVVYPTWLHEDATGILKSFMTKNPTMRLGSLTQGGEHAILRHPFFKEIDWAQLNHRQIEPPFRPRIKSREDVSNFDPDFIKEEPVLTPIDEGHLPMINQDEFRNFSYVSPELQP
PKCθ, sequence (Q04759 whole entry): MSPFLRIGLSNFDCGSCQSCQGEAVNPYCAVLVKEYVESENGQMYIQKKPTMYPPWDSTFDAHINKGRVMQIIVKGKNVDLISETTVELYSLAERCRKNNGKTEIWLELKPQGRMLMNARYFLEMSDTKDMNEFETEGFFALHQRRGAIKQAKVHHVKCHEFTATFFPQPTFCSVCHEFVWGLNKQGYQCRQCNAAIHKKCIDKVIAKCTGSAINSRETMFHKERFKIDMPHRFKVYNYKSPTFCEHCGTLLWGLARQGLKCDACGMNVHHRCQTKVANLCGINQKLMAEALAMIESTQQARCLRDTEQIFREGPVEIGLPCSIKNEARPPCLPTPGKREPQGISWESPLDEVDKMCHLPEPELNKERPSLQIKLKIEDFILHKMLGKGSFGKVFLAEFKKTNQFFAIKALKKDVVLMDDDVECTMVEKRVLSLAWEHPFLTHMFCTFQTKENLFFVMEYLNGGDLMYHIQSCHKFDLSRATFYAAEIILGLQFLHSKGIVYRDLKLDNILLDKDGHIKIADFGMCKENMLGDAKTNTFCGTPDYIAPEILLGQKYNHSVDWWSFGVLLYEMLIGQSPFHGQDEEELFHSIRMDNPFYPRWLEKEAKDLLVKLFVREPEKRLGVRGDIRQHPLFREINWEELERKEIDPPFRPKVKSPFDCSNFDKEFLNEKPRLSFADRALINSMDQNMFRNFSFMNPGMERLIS
PKCδ, sequence (Q05655 whole entry): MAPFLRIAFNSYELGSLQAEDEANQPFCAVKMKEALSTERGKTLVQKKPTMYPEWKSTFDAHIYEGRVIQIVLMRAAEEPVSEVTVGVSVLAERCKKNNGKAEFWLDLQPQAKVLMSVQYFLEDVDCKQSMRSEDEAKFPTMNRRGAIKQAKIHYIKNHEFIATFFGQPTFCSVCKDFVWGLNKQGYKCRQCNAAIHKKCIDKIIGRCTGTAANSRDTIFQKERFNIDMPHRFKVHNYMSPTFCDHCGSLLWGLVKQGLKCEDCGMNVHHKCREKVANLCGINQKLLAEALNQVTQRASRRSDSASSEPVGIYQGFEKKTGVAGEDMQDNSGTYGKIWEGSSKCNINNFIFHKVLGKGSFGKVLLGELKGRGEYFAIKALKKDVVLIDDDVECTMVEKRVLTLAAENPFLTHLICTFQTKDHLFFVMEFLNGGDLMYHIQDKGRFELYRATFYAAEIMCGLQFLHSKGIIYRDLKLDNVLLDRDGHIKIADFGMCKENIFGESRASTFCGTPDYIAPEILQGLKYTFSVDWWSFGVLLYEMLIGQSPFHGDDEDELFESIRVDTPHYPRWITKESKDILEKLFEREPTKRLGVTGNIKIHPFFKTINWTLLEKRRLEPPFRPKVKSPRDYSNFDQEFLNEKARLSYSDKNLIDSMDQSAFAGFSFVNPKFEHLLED

CCCCCCCCCCCCCC(=O)N[C@@H](CCSC)C(=O)N[C@@H](C)C(=O)N[C@@H](CO)C(=O)N[C@@H](CCCNC(=N)N)C(=O)NCC(=O)N[C@@H](C)C(=O)N[C@@H](CC(C)C)C(=O)N[C@@H](CCCNC(=N)N)C(=O)N[C@@H](CCCNC(=N)N)C(=O)N[C@@H](CS)C(=O)N[C@@H](CC(C)C)C(=O)N[C@@H](CO)C(=O)N1CCC[C@H]1C(=O)NCC(=O)N[C@@H](CC(C)C)C(=O)N1CCC[C@H]1C(=O)N[C@@H](CCCNC(=N)N)C(=O)N[C@@H](CC(C)C)C(=O)N[C@@H](CC(C)C)C(=O)N[C@@H](Cc1c[nH]cn1)C(=O)N[C@@H](CC(C)C)C(=O)N[C@@H](CO)C(=O)N[C@@H](CCCNC(=N)N)C(=O)NCC(=O)N[C@@H](CC(C)C)C(=O)N[C@@H](C)C(N)=O [uPEP2] (Myristoyl-MASRGALRRCLSPGLPRLLHLSRGLA-NH2)
effect on kinase activity of PKC-γ (classical) [1]: did not affect | cell viability of MDA-MB-231 [2]: reduces cell viability | IC50 [3]: ~2000 nM | IC50 [4]: ~2000 nM | IC50 [5]: ~2000 nM | IC50 [6]: ~2000 nM | cell viability of U251 MG [7]: reduces cell viability | cell death in the presence of both agents (uPEP2 and etoposide) [8]: 95 to 100% | cell viability of MCF10A [9]: did not affect | phosphorylation of PKC-η priming sites Ser675 and Thr655 [10]: diminished | growth (volume) of MDA-MB-231 tumors in NOD-SCID mice [11]: inhibited the growth | PKC-η protein in etoposide-treated cells [12]: enhanced degradation | etoposide-promoted phosphorylation of ATM, ATR, Chk1 and Chk2 ([12]; lysis 30 min after etoposide): markedly decreased | phosphorylation of γ-H2AX upon etoposide ([12]; lysis 30 min after etoposide): markedly increased | effect on kinase activity of PKC-ζ (atypical) [13]: did not affect | effect on kinase activity of PKC-α (classical) [14]: did not affect | cell viability of MCF-7 [15]: reduces cell viability | breast tumor mass, NSG mice ([16]; 10 mg/kg intratumor on alternate days, five animals/group): significantly attenuates | growth (volume) of MDA-MB-231 tumors in NSG mice ([16]; 10 mg/kg intratumor on alternate days, five mice/group): inhibited the growth | expression levels of classical PKC-α, PKC-γ and atypical PKC-ζ in tumors ([16]; immunoblot of tumor extracts): not affected | protein levels of novel PKC-η and PKC-ε in tumors ([16]; immunoblot of tumor extracts, NSG and NOD-SCID mice): lower protein levels | phosphorylation of PKC substrates in tumors ([16]; phospho-(Ser) PKC substrate antibody, tumors grown in NSG or NOD-SCID mice): lower | apoptosis in tumors (TUNEL assay) ([16]; tumor tissue slides at end of experiment): increased apoptosis

Myr-MASRGS/TLRRCLSPGLPRLLHLSRGLA [uPEP2[A6S]]
phosphorylation of the peptide as substrate of PKC-ε [17]: excellent substrate | phosphorylation of the peptide as substrate of PKC-η [18]: excellent substrate

Myristoyl-CLSPGLPRLLHLSRGLA [uPEP2(10–26)]
inhibition of kinase activity of PKCη [3]: weak inhibitory effects

Myristoyl-MASRGALRRCLSPGLPR [uPEP2(1–17)]
cell viability of MDA-MB-231 [2]: partial inhibition

Myristoyl-MLLHLSRGLA [uPEP2(18–26)]
cell viability of MDA-MB-231 [2]: less effective | cell viability of U251 MG [7]: less effective | cell viability of MCF-7 [15]: less effective

Myristoyl-TRKRQRAMRRVHQING [η-PS, reference compound]
cell viability of MDA-MB-231 [2]: less effective | inhibition of kinase activity of PKCη [3]: weak inhibitory effects | cell viability of U251 MG [7]: less effective | cell viability of MCF-7 [15]: less effective

Source: publication PMC8501901 (Proceedings of the National Academy of Sciences of the …, 2021)
